Measurements as given in ChEMBL document CHEMBL1127827, “In vivo inhibition of cathepsin B by peptidyl (acyloxy)methyl ketones” (J Med Chem, 1994).

Assays:
Cathepsin B (Bos taurus) = Cathepsin B (Bos taurus) (UniProt P07688); test: Rate of cathepsin B inactivation in vitro in bovine spleen; assay type: tissue-based
How it was run: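 Purified bovine spleen cathepsin B; continuous fluorometric assay in 0.1 M potassium phosphate, 1.25 mM EDTA, 1 mM dithiothreitol, pH 6.0, 25 °C; second-order inactivation rate constant k/K (M-1 s-1) determined.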

Rattus norvegicus [1] = test: Percentage of control was measured on rat liver cathepsin B by a single intraperitoneal dose.(dose =10 mg/kg); assay type: functional
How it was run: (§1)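 Female Lewis rats, single intraperitoneal dose as CMC suspension; livers removed 4-5 h postdose, frozen homogenate supernatant assayed fluorimetrically with Z-Arg-Arg-NMec in 0.1 M KH2PO4 pH 6.0, 1 mM EDTA, 1 mM DTT, 37 °C 30 min; protein-normalized activity as % of CMC control; two dilutions in triplicate per animal, 4-5 animals per group.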

Rattus norvegicus [2] = test: Percentage of control was measured on rat liver cathepsin B by a single oral dose.(dose =50 mg/kg); assay type: functional
How it was run: (§2)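 Rats dosed once by gavage with compound suspended in CMC; livers taken 4-5 h postdose, frozen, homogenized and centrifuged; supernatant cathepsin B activity read with Z-Arg-Arg-NMec at pH 6.0, 37 °C, 30 min, quenched with chloroacetate/acetate pH 4.3; specific activity given as % of vehicle control, two dilutions in triplicate, 4-5 animals per group.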

Rattus norvegicus [3] = test: Percentage of control was measured on rat liver cathepsin B by a single oral dose of 50 mg/kg; assay type: functional; how it was run: as §2
Rattus norvegicus [4] = test: Percentage of control was measured on rat liver cathepsin B by a single intraperitoneal dose of 10 mg/kg; assay type: functional; how it was run: as §1
Rattus norvegicus [5] = test: ED50 value was determined for rat skeletal muscle at 20h postdose by subcutaneous administration; assay type: functional; settings: Muscle tissue, sc
How it was run: (§3)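 Female Lewis rats (150-200 g, usually four per group), single subcutaneous dose suspended in CMC; heart, liver or skeletal muscle harvested 20 h postdose, frozen in liquid nitrogen, homogenized, clarified at 15000g. Cathepsin B measured as Z-Arg-Arg-NMec (20 μM solution) hydrolysis, pH 6.0, 37 °C 30 min, fluorescence ex 340/em 460; specific activity as % of vehicle control; ED50 from dose-response.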

[6] = Half-life measured in in vitro Cathepsin B assay in human plasma; assay type: ADME, cell-free
[7] = Half-life measured in rat plasma
Rattus norvegicus [8] = test: Percent inhibition was measured on rat pancreas cathepsin B by a single subcutaneous dose of 20 mg/kg
Rattus norvegicus [9] = test: Percent inhibition was measured on rat spleen cathepsin B by a single subcutaneous dose of 20 mg/kg
Rattus norvegicus [10] = test: Percent inhibition was measured on rat heart cathepsin B by a single subcutaneous dose of 20 mg/kg
Rattus norvegicus [11] = test: Percent inhibition was measured on rat skeletal tissue cathepsin B by a single subcutaneous dose of 20 mg/kg
Rattus norvegicus [12] = test: Percent inhibition was measured on rat liver cathepsin B by a single subcutaneous dose of 20 mg/kg
Rattus norvegicus [13] = test: ED50 value was determined for rat heart at 20h postdose by subcutaneous administration; assay type: functional; settings: sc; how it was run: as §3
Rattus norvegicus [14] = test: ED50 value was determined for rat liver at 20h postdose by subcutaneous administration; assay type: functional; settings: sc; how it was run: as §3
Rattus norvegicus [15] = test: Percentage of control was measured on rat liver cathepsin B by a single intraperitoneal dose.(dose =100 mg/kg); assay type: functional; how it was run: as §1
Rattus norvegicus [16] = test: Percentage of control was measured on rat liver cathepsin B by a single oral dose.(dose =100 mg/kg); assay type: functional; how it was run: as §2

Row | SMILES | k/K (Cathepsin B (Bos taurus)) | Control (Rattus norvegicus [2]) | Control (Rattus norvegicus [3]) | further results
1 | Cc1cc(C)c(C(=O)OCC(=O)[C@@H](C)NC(=O)[C@H](Cc2ccccc2)NC(=O)c2ccc(C(=O)NS(=O)(=O)c3ccccc3)cc2)c(C)c1 | 2500 M⁻¹ s⁻¹ | 62% | – | Control (Rattus norvegicus [1]): 68%
2 | COc1ccc(C[C@H](NC(=O)OCc2ccccc2)C(=O)N[C@@H](CCCCN)C(=O)COC(=O)c2c(C)cc(C)cc2C)cc1.O=C(O)C(F)(F)F | 170000 M⁻¹ s⁻¹ | – | 30% | –
3 | CC(NC(=O)[C@H](Cc1ccccc1)NC(=O)OCc1ccccc1)C(=O)CF (some centres not stated) | 21000 M⁻¹ s⁻¹ | – | 7% | –
4 | CC(C)C[C@H](NC(=O)[C@H]1O[C@@H]1C(=O)O)C(=O)NCCCCN=C(N)N [E-64] | – | – | – | Control (Rattus norvegicus [4]): 24%
5 | Cc1cc(C)c(C(=O)OCC(=O)CNC(=O)[C@H](Cc2ccccc2)NC(=O)OCc2ccccc2)c(C)c1 | 9900 M⁻¹ s⁻¹ | 29% | – | –
6 | Cc1c(C)c(C(=O)OCC(=O)[C@H](C)NC(=O)[C@H](Cc2ccccc2)NC(=O)OCc2ccccc2)c(C)c(C)c1C(=O)O | 63000 M⁻¹ s⁻¹ | – | 79% | Control (Rattus norvegicus [4]): 53%
7 | Cc1cc(C)c(C(=O)OCC(=O)[C@@H](C)NC(=O)[C@H](Cc2ccccc2)NC(=O)CCC(=O)O)c(C)c1 | 1000 M⁻¹ s⁻¹ | 31% | – | Control (Rattus norvegicus [1]): 23%
8 | Cc1cc(C)c(C(=O)OCC(=O)[C@H](CCCCN)NC(=O)[C@H](Cc2ccccc2)NC(=O)OCc2ccccc2)c(C)c1.Cl | 230000 M⁻¹ s⁻¹ | – | 11% | ED50 (Rattus norvegicus [5]): 1 mg/kg; half-life [6]: > 33 h; half-life [7]: 1.6 h; Inhibition % (Rattus norvegicus [8]): 96%; Inhibition % (Rattus norvegicus [9]): 98%; Inhibition % (Rattus norvegicus [10]): 94%; Inhibition % (Rattus norvegicus [11]): 72%; Inhibition % (Rattus norvegicus [12]): 96%; ED50 (Rattus norvegicus [13]): ~0.1 mg/kg; Control (Rattus norvegicus [4]): 4%; ED50 (Rattus norvegicus [14]): 2.4 mg/kg
9 | Cc1cc(C)c(C(=O)OCC(=O)[C@@H](C)NC(=O)[C@H](Cc2ccccc2)NC(=O)OCc2ccccc2)c(C)c1 | 14000 M⁻¹ s⁻¹ | – | – | Control (Rattus norvegicus [15]): 69%; Control (Rattus norvegicus [16]): 78%
10 | Cc1cc(C)c(C(=O)OCC(=O)CNC(=O)[C@H](Cc2ccccc2)NC(=O)CCC(=O)O)c(C)c1 | 700 M⁻¹ s⁻¹ | – | 49% | –
11 | COC(=O)CCC(=O)N[C@@H](Cc1ccccc1)C(=O)N[C@H](C)C(=O)COC(=O)c1c(C)cc(C)cc1C | 4000 M⁻¹ s⁻¹ | 50% | – | Control (Rattus norvegicus [1]): 38%
